Published values pooled from the literature.
Lines come from different studies, so protocols differ.
Target: Ephrin type-B receptor 4 (EPHB4, Homo sapiens, UniProt P54760)
Residues used in one study (P54760 16-987): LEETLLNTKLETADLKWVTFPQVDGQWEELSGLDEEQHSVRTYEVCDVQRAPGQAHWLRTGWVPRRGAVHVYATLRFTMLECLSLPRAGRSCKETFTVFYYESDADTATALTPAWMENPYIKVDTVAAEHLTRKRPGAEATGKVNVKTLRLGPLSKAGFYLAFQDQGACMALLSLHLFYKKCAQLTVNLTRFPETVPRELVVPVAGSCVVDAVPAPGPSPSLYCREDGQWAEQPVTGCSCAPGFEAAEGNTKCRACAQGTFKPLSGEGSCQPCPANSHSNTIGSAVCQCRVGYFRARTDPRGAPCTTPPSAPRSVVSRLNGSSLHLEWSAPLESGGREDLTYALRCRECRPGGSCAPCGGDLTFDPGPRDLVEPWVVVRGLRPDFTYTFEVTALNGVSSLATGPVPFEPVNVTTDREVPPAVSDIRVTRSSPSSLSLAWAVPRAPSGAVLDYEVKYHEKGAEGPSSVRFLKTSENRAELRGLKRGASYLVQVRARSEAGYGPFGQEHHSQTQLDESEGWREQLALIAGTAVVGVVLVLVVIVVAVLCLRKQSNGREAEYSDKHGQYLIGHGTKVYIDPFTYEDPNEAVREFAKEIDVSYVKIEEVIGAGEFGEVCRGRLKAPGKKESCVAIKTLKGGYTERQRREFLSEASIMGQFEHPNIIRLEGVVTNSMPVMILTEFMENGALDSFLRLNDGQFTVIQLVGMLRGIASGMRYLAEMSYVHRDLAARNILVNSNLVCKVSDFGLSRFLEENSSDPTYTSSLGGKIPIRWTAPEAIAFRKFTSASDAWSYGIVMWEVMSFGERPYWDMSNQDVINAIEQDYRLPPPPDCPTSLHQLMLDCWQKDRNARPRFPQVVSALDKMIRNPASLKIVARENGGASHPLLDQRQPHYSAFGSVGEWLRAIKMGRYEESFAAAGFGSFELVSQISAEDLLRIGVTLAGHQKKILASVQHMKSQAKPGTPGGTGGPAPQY

| Structure (SMILES) | effect on | method | tested at | remaining binding [%] |
| --- | --- | --- | --- | --- |
| O=C(NCCCN1CCOCC1)c1ccc(Nc2ncc(Cl)c(-c3ccc(Cl)s3)n2)cc1 | binding | competition with immobilised ligand | 1 µM | 91 |
| Cc1cc(C)c(-n2ccn3nc(-c4cccnc4)cc23)cc1NC(=O)c1cc(C#N)cc(S(F)(F)(F)(F)F)c1 | cell-free assay | competition with immobilised ligand | 0.1 µM | 99.6 |
| F[C@@H]1CCN(c2nccc(-c3cnn4ncccc34)n2)C1 | binding | – | 1 µM | 90 |
| O=C(c1ccc(Nc2ncc(Cl)c(-c3cc4ccccc4s3)n2)cc1)N1CCC(N2CCCC2)CC1 | binding | competition with immobilised ligand | 1 µM | 65 |
| CCOC(=O)c1cc2cc(-c3cc(C(=O)NCc4ccc(C(=O)O)cc4)nn3C)ccc2[nH]1 | cell-free assay | competition with immobilised ligand | 0.1 µM | 99 |
| CCN1CCN(Cc2ccc(C(=O)Nc3ccc(C)c(Oc4ccc5c(c4)CC(=O)N5)c3)cc2C(F)(F)F)CC1 | binding | competition with immobilised ligand | 1 µM | 90 |
| COc1ccnn2ncc(-c3ccnc(N(C)C)n3)c12 | binding | – | 1 µM | 86 |
| Cn1cc(Cl)c2c(Oc3c(F)cc(Nc4cc(Cl)nc(N)n4)cc3F)ccnc21 | cell-free assay | competition with immobilised ligand | 0.1 µM | 100 |
| CNC(=O)[C@@H]1CC[C@@H](n2c(-c3ccc4cnccc4c3)nc3ccc(C(=O)NCc4cccc(C(N)=O)c4)cc32)C1 | binding | competition with immobilised ligand | 1 µM | 100 |
| COc1ncc2cc3ccccc3nc2c1C#N | cell-free assay | competition with immobilised ligand | 5 µM | 100 |
| C[C@@H]1CN(c2cc(-c3n[nH]c4ccc(OC5(C)CC5)cc34)ncn2)C[C@H](C)O1 | cell-free assay | competition with immobilised ligand | 0.1 µM | 79 |
| c1cncc(-c2cccc(Nc3nccc(NC4CCCCC4)n3)c2)c1 | binding | competition with immobilised ligand | 10 µM | 89 |
| C=CC(=O)N1CCC(C(=O)NCC(=O)N2CCN(c3nc(-c4cnc(N)nc4C(F)F)nc(N4CCOCC4)n3)CC2)CC1 | binding | competition with immobilised ligand | 1 µM | 100 |
| CN(C)c1nccc(-c2cnc3ncccn23)n1 | binding | – | 1 µM | 100 |
| CC1=C(C#N)C(c2ccc3c(c2)c(NC(=O)c2ccccc2C)nn3C)C(C#N)=C(C)N1 | cell-free assay | competition with immobilised ligand | 1 µM | 97 |
| C[C@H]1CCN(c2nccc(-c3cnn4ncccc34)n2)C1 | binding | – | 1 µM | 100 |
| O=C(NCC1CCOCC1)c1n[nH]cc1NC(=O)c1c(F)cccc1F | binding | competition with immobilised ligand | 1 µM | 100 |
| c1cnn2ncc(-c3ccnc(N4CCC45COC5)n3)c2c1 | binding | – | 1 µM | 92 |
| CCCCN(CCCC)C(=O)CN1C[C@@H](c2cc(OC)c3c(c2)OCO3)[C@H](C(=O)O)[C@H]1CC(C)(C)CCC | cell-free assay | competition with immobilised ligand | 1 µM | 98.5 |
| N[C@@H]1CCN(c2nccc(-c3cnn4ncccc34)n2)C1 | binding | – | 1 µM | 100 |
| O=C(c1ccc(Nc2ncc(Cl)c(-c3ccc(Cl)s3)n2)cc1)N1CCC(N2CCCC2)CC1 | binding | competition with immobilised ligand | 1 µM | 67 |
